Data reported in ChEMBL document CHEMBL1155932, “False positives in a reporter gene assay: identification and synthesis of substituted N-pyridin-2-ylbenzamides as competitive inhibitors of firefly luciferase” (J Med Chem, 2008).

T1: Luciferin 4-monooxygenase (Luciola lateralis) (UniProt Q01158)
T1 sequence (whole entry): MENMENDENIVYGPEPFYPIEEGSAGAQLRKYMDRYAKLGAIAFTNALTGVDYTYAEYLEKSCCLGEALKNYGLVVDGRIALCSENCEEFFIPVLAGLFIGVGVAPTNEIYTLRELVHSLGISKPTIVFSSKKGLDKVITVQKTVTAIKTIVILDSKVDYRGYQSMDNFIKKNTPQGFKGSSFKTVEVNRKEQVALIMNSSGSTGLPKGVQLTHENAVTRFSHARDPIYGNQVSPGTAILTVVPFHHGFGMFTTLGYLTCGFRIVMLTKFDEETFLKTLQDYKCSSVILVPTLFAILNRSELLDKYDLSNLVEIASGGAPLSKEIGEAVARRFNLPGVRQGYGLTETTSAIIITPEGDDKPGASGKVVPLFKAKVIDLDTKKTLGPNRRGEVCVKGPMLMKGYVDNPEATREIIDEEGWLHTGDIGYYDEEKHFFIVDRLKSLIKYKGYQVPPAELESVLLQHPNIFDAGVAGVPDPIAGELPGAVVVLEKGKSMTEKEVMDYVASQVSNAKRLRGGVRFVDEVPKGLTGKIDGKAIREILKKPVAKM

T2: Luciferin 4-monooxygenase (Luciola lateralis, UniProt Q01158)
T2 sequence (Q01158 whole entry): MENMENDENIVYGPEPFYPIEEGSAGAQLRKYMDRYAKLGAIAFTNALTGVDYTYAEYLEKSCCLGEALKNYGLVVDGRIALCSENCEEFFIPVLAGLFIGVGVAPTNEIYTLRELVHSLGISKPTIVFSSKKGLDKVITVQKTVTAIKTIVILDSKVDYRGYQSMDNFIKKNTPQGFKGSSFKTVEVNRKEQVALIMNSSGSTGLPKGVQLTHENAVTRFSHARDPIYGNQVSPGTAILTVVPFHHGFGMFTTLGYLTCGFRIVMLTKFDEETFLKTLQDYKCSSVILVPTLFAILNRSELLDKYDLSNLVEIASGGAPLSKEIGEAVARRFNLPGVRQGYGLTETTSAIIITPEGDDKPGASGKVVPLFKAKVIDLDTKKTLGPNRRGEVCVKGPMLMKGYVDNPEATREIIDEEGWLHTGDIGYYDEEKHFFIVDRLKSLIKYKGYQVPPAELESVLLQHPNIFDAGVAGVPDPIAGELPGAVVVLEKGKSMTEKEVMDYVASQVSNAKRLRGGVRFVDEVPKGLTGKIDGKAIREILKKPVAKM


Experiments:
[1] = biological target: T1, Luciferin 4-monooxygenase (Luciola lateralis); assay: Inhibition of firefly luciferase activity at 10 uM; conditions: Aquatica lateralis
Procedure, shortened: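 Single 10 µM inhibitor concentration against 32 pM firefly luciferase with 50 µM D-luciferin and 90 µM ATP, pH 7.8 glycine-Tris buffers containing MgSO4 and EDTA. 30 min incubation in the dark at room temperature, then luminescence read. Percent inhibition from n = 2 experiments in duplicate.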

[2] = biological target: T2, Luciferin 4-monooxygenase; assay: Inhibition of firefly luciferase activity; set-up: species or system Aquatica lateralis
Procedure, shortened: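 Firefly luciferase (32 pM) in glycine-Tris buffer with EDTA and MgSO4, pH 7.8; substrates 50 µM D-luciferin and 90 µM ATP in glycine-Tris/MgSO4/EDTA/0.1% BSA/azide buffer, pH 7.8. Inhibitor tested at 11 concentrations; 30 min dark incubation, room temperature; luminescence counted. Nonspecific activity defined with 100 µM reference inhibitor. IC50 ± SEM from three experiments in duplicate.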

[3] = substrate: O=C(Nc1ccc2ccccc2n1)c1ccccc1; conditions: Aquatica lateralis; 0.1 uM
[4] = substrate: O=C(Nc1ccc2ccccc2n1)c1ccccc1; conditions: Aquatica lateralis; 1 uM
[5] = substrate: O=C(Nc1ccc2ccccc2n1)c1ccccc1; conditions: Aquatica lateralis; 1 uM; remark: listed apart in the source

| inhibition [1] | IC50 [2] | Molecule | also measured |
| --- | --- | --- | --- |
| 26% | – | COc1ccc(C(=O)Nc2ccc(-c3ccccc3)cn2)c(OC)c1 | – |
| 51% | – | Cc1ccc(-c2ccc(NC(=O)c3ccccc3)nc2)cc1 | – |
| – | 69 nM | O=C(Nc1ccc(-c2ccccc2)cn1)c1ccccc1 | – |
| 27% | – | O=C(Nc1ccccn1)c1ccccc1 | – |
| 14% | – | CN(C)c1ccc(-c2ccc(NC(=O)c3ccccc3)nc2)cc1 | – |
| – | 560 nM | O=C(Nc1ccc(-c2ccc(Cl)cc2)cn1)c1ccccc1 | – |
| 0% | – | O=C(Nc1ccc(-c2ccccc2)cn1)c1ccc(Cl)cc1 | – |
| 12% | – | CC(C)Oc1ccc(C(=O)Nc2ccc(-c3ccccc3)cn2)cc1 | – |
| 38% | – | O=C(Nc1ccc(-c2cccc(Cl)c2)cn1)c1ccccc1 | – |
| – | 1200 nM | Nc1ccc(C(=O)Nc2ccc(-c3ccccc3)cn2)cc1 | – |
| – | 160 nM | O=C(Nc1ccc(-c2ccccc2)cn1)c1cccc(Cl)c1 | – |
| 35% | – | CN(C)c1ccc(C(=O)Nc2ccc(-c3ccccc3)cn2)cc1 | – |
| 22% | – | CCCC(=O)Nc1ccc(-c2ccccc2)cn1 | – |
| – | 6400 nM | Cc1ccc(NC(=O)c2ccccc2)nc1 | – |
| 18% | – | Cc1ccc(C(=O)Nc2ccc(-c3ccccc3)cn2)cc1 | – |
| – | 1700 nM | O=C(Nc1ccc2ccccc2n1)c1ccccc1 | – |
| 49% | – | CC(C)(C)c1ccc(-c2ccc(NC(=O)c3ccccc3)nc2)cc1 | – |
| – | 310 nM | COc1ccc(-c2ccc(NC(=O)c3ccccc3)nc2)cc1 | – |
| – | 2400 nM | O=C(Nc1ccc(-c2ccccc2)cn1)C1CCCCC1 | – |
| 30% | – | O=C(Nc1cccc(-c2ccccc2)n1)c1ccccc1 | – |
| 20% | – | O=C(Nc1ccccc1)Nc1ccc(-c2ccccc2)cn1 | – |
| 20% | – | c1ccc(CNc2ccc(-c3ccccc3)cn2)cc1 | – |
| 13% | – | O=C(Nc1ccc(-c2ccccc2)cn1)c1ccc(Cl)c(Cl)c1 | – |
| 28% | – | COc1ccc(C(=O)Nc2ccc(-c3ccccc3)cn2)cc1 | – |
| 38% | – | CC(C)Oc1ccc(-c2ccc(NC(=O)c3ccccc3)nc2)cc1 | – |
| 0% | – | O=C(Nc1ccc(-c2ccccc2)cn1)Oc1ccccc1 | – |
| 39% | – | O=C(Nc1ccc(-c2ccc(C(F)(F)F)cc2)cn1)c1ccccc1 | – |
| – | 610 nM | COc1ccc(C(=O)Nc2ccc(C)cn2)c(OC)c1 | – |
| 4% | – | O=C(Nc1ccc(-c2ccc(Cl)c(Cl)c2)cn1)c1ccccc1 | – |
| – | – | Luciferin 4-monooxygenase (Luciola lateralis), Q01158 (protein) MENMENDENIVYGPEPFYPIEEGSAGAQLRKYMDRYAKLGAIAFTNALTGVDYTYAEYLEKSCCLGEALKNYGLVVDGRIALCSENCEEFFIPVLAGLFIGVGVAPTNEIYTLRELVHSLGISKPTIVFSSKKGLDKVITVQKTVTAIKTIVILDSKVDYRGYQSMDNFIKKNTPQGFKGSSFKTVEVNRKEQVALIMNSSGSTGLPKGVQLTHENAVTRFSHARDPIYGNQVSPGTAILTVVPFHHGFGMFTTLGYLTCGFRIVMLTKFDEETFLKTLQDYKCSSVILVPTLFAILNRSELLDKYDLSNLVEIASGGAPLSKEIGEAVARRFNLPGVRQGYGLTETTSAIIITPEGDDKPGASGKVVPLFKAKVIDLDTKKTLGPNRRGEVCVKGPMLMKGYVDNPEATREIIDEEGWLHTGDIGYYDEEKHFFIVDRLKSLIKYKGYQVPPAELESVLLQHPNIFDAGVAGVPDPIAGELPGAVVVLEKGKSMTEKEVMDYVASQVSNAKRLRGGVRFVDEVPKGLTGKIDGKAIREILKKPVAKM | Km [3]: 16 µM; Vmax [3]: 96%; Km [4]: 3.8 µM; Vmax [4]: 56%; Km [5]: 53 µM; Vmax [5]: 95% |
